Measurements published in ChEMBL document CHEMBL6114937, “Synthesis and anti-tumor activity of new benzofuran-based chalcone derivatives as potent VEGFR-2 inhibitors” (RSC Med Chem, 2025).
pIC50: −log10 of the molar value.

Experiments:
HCC1806 [1] = assay: Cytotoxicity against human HCC1806 cells assessed as inhibition of cell viability incubated for 48 hrs by MTT assay; assay type: functional, cell-based; conditions: HCC1806, 48 h
How it was run: (§1)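 Log-phase cells seeded at 5 × 10^4 cells per mL in 96-well plates, cultured overnight at 37 °C, 5% CO2, then treated at 100, 50, 25, 12.5 and 6.25 μmol L−1, triplicate wells per concentration, for 48 h. MTT (20 μL of 5 mg ml−1) added for 4 h; after centrifugation the medium was removed and the formazan dissolved in DMSO. A570 was read and IC50 calculated. Cisplatin served as positive control.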

A549 = assay: Cytotoxicity against human A549 cells assessed as inhibition of cell viability incubated for 48 hrs by MTT assay; assay type: functional, cell-based; conditions: A549, 48 h; how it was run: as §1
HeLa = assay: Cytotoxicity against human HeLa cells assessed as inhibition of cell viability incubated for 48 hrs by MTT assay; assay type: functional, cell-based; how it was run: as §1
HCC1806 [2] = assay: Induction of apoptosis in human HCC1806 cells assessed as proportion of necrotic cells at 6 uM incubated for 24 hrs by AnnexinV-FITC/PI staining based flow cytometry (reference value: 3.40 %); assay type: functional
[3] = target: Vascular endothelial growth factor receptor 2 (Homo sapiens) (UniProt P35968); assay: Inhibition of VEGFR-2 (unknown origin) at 100 uM incubated for 90 mins by Kinase-Glo MAX reagent based luminescence analysis relative to control
How it was run: (§2)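 A VEGFR-2 (KDR) kinase kit was used. Compound was made in DMSO and diluted in 1× kinase buffer 1, with matched DMSO in all wells. Master mix and compound were combined, and the reaction was started with diluted VEGFR-2 kinase, then incubated at 30 °C for 45 min. Kinase-Glo MAX reagent was added for 15 min at room temperature before luminescence was read. Blank and positive-control wells were included.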

HCC1806 [4] = assay: Induction of apoptosis in human HCC1806 cells assessed as proportion of early apoptotic cells at 6 uM incubated for 24 hrs by AnnexinV-FITC/PI staining based flow cytometry (reference value: 5.32 %); assay type: functional
HCC1806 [5] = assay: Induction of apoptosis in human HCC1806 cells assessed as proportion of late apoptotic cells at 3 uM incubated for 24 hrs by AnnexinV-FITC/PI staining based flow cytometry (reference value: 5.29 %); assay type: functional
[6] = target: Vascular endothelial growth factor receptor 2 (Homo sapiens) (UniProt P35968); assay: Inhibition of VEGFR-2 (unknown origin) at 50 uM incubated for 90 mins by Kinase-Glo MAX reagent based luminescence analysis relative to control
HCC1806 [7] = assay: Induction of apoptosis in human HCC1806 cells assessed as proportion of viable cells at 3 uM incubated for 24 hrs by AnnexinV-FITC/PI staining based flow cytometry (reference value: 86.0 %); assay type: functional
HCC1806 [8] = assay: Induction of apoptosis in human HCC1806 cells assessed as proportion of early apoptotic cells at 3 uM incubated for 24 hrs by AnnexinV-FITC/PI staining based flow cytometry (reference value: 5.32 %); assay type: functional
HCC1806 [9] = assay: Induction of apoptosis in human HCC1806 cells assessed as proportion of viable cells at 6 uM incubated for 24 hrs by AnnexinV-FITC/PI staining based flow cytometry (reference value: 86.0 %); assay type: functional
HCC1806 [10] = assay: Induction of apoptosis in human HCC1806 cells assessed as proportion of necrotic cells at 3 uM incubated for 24 hrs by AnnexinV-FITC/PI staining based flow cytometry (reference value: 3.40 %); assay type: functional
HCC1806 [11] = assay: Induction of apoptosis in human HCC1806 cells assessed as proportion of late apoptotic cells at 6 uM incubated for 24 hrs by AnnexinV-FITC/PI staining based flow cytometry (reference value: 5.29 %); assay type: functional
[12] = target: Vascular endothelial growth factor receptor 2 (Homo sapiens) (UniProt P35968); assay: Inhibition of VEGFR-2 (unknown origin) at 25 uM incubated for 90 mins by Kinase-Glo MAX reagent based luminescence analysis relative to control; how it was run: as §2

Sequence of Vascular endothelial growth factor receptor 2 (Homo sapiens) (P35968 whole entry): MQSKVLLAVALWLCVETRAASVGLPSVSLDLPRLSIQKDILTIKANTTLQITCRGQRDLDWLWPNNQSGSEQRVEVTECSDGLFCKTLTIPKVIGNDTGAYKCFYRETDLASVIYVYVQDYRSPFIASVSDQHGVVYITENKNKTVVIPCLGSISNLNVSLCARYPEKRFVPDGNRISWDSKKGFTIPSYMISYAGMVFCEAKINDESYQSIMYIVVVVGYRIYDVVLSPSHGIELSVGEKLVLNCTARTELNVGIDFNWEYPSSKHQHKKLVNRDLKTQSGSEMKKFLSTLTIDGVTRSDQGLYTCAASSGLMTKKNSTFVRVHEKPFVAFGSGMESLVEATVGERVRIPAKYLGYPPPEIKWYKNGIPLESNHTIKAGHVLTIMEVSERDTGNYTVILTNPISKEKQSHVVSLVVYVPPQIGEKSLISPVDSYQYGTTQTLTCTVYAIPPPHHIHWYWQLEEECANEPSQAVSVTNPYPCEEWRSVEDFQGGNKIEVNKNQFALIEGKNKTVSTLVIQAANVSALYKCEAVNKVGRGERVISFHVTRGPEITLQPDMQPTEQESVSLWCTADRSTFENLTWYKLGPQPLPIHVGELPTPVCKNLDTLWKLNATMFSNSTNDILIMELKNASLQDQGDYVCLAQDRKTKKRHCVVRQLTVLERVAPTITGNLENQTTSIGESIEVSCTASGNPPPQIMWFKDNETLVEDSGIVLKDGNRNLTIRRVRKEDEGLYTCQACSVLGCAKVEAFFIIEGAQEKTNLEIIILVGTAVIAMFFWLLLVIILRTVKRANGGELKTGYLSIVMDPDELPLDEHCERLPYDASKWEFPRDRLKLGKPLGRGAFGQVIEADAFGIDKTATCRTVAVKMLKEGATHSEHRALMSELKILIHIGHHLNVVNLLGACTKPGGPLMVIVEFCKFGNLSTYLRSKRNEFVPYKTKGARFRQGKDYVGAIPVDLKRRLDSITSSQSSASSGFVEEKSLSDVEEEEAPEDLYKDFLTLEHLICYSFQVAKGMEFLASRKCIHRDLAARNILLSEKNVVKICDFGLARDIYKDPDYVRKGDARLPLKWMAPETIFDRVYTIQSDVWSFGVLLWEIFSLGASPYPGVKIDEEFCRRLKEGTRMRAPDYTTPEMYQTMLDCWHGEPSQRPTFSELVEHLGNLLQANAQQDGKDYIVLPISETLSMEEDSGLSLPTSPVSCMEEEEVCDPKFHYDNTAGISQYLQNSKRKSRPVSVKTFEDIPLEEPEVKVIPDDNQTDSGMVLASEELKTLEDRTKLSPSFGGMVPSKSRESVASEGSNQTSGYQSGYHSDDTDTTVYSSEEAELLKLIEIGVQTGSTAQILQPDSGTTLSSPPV

Structure (SMILES) | pIC50 (HCC1806 [1]) | pIC50 (A549) | pIC50 (HeLa) | further results
COc1cc2ncnc(Nc3ccc4oc(C(=O)/C=C/c5ccc(F)c(F)c5)cc4c3)c2cc1OC | 4.78 | < 4.60 | < 4.60 | 
COc1cc2ncnc(Nc3ccc4oc(C(=O)/C=C/c5ccc(Br)cc5)cc4c3)c2cc1OC | 4.73 | < 4.60 | 4.61 | 
COc1cc2ncnc(Nc3ccc4oc(C(=O)/C=C/c5ccc(Cl)cc5)cc4c3)c2cc1OC | < 4.60 | < 4.60 | < 4.60 | 
COc1cc2ncnc(Nc3ccc4oc(C(=O)/C=C/c5ccc(-n6cccn6)cc5)cc4c3)c2cc1OC | < 4.60 | < 4.60 | < 4.60 | 
COc1cc2ncnc(Nc3ccc4oc(C(=O)/C=C/c5ccc(N(C)C)cc5)cc4c3)c2cc1OC | < 4.60 | < 4.60 | < 4.60 | 
COc1cc2ncnc(Nc3ccc4oc(C(=O)/C=C/c5ccc(C)o5)cc4c3)c2cc1OC | < 4.60 | < 4.60 | < 4.60 | 
COc1cc2ncnc(Nc3ccc4oc(C(=O)/C=C/c5ccc(N6CCN(C)CC6)cc5)cc4c3)c2cc1OC | < 4.60 | < 4.60 | < 4.60 | 
COc1cc2ncnc(Nc3ccc4oc(C(=O)/C=C/c5ccc(N6CCOCC6)cc5)cc4c3)c2cc1OC | < 4.60 | < 4.60 | < 4.60 | 
COc1cc2ncnc(Nc3ccc4oc(C(=O)/C=C/c5ccncc5)cc4c3)c2cc1OC | 5.19 | < 4.60 | 5.20 | 
COc1cc2ncnc(Nc3ccc4oc(C(=O)/C=C/c5ccccn5)cc4c3)c2cc1OC | < 4.60 | < 4.60 | < 4.60 | 
COc1cc2ncnc(Nc3ccc4oc(C(=O)/C=C/c5ccc(O)cc5)cc4c3)c2cc1OC | 5.18 | 5.20 | 5.21 | 
COc1cc2ncnc(Nc3ccc4oc(C(=O)/C=C/c5cc6ccccc6o5)cc4c3)c2cc1OC | 4.77 | < 4.60 | < 4.60 | 
COc1cc2ncnc(Nc3ccc4oc(C(=O)/C=C/c5c[nH]c6ccc(Br)cc56)cc4c3)c2cc1OC | < 4.60 | < 4.60 | < 4.60 | 
COc1cc2ncnc(Nc3ccc4oc(C(=O)/C=C/c5ccccc5)cc4c3)c2cc1OC | 5.15 | 4.66 | 5.50 | 
COc1cc2ncnc(Nc3ccc4oc(C(=O)/C=C/c5cccs5)cc4c3)c2cc1OC | < 4.60 | < 4.60 | < 4.60 | 
COc1cc(/C=C/C(=O)c2cc3cc(Nc4ncnc5cc(OC)c(OC)cc45)ccc3o2)cc(OC)c1 | 5.23 | < 4.60 | 5.25 | Activity (HCC1806 [2]): 10%; inhibition [3]: 38%; Activity (HCC1806 [4]): 12.8%; Activity (HCC1806 [5]): 9.05%; inhibition [6]: 16%; Activity (HCC1806 [7]): 77.6%; Activity (HCC1806 [8]): 6.91%; Activity (HCC1806 [9]): 47.7%; Activity (HCC1806 [10]): 6.44%; Activity (HCC1806 [11]): 29.4%; inhibition [12]: 10%
COc1cc2ncnc(Nc3ccc4oc(C(=O)/C=C/c5c[nH]c6ccccc56)cc4c3)c2cc1OC | 5.02 | < 4.60 | 5.31 | 
COc1ccc(/C=C/C(=O)c2cc3cc(Nc4ncnc5cc(OC)c(OC)cc45)ccc3o2)cc1OC | < 4.60 | < 4.60 | < 4.60 | 
